Data set [1] has as its target T1, Catechol O-methyltransferase (Rattus norvegicus) (UniProt P22734).
T1 sequence (whole entry): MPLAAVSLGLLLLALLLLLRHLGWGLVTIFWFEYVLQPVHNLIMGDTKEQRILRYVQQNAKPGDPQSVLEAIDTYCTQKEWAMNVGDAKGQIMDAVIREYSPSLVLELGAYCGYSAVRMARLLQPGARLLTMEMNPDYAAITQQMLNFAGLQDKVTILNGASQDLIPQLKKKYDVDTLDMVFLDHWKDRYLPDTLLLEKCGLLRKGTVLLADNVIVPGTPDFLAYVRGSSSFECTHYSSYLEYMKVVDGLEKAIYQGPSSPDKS
The experiment in a line: Inhibition of Sprague-Dawley rat liver COMT at 0.2 mM by radiochemical technique. In short, it runs like this: (§1)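 Rat liver COMT, purified by a published method, was tested with inhibitor at 0.2 or 2.0 mM, SAM-14CH3 (0.05 μCi, 1.0 mM final) and 3,4-dihydroxybenzoate (2.0 mM final) in buffer. Incubation was at 37 °C. Activity was measured radiochemically by extracting the radiolabeled methylated product.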

Data set [2] deals with T2, Phenylethanolamine N-methyltransferase (Bos taurus) (UniProt P10938).
T2 sequence (whole entry): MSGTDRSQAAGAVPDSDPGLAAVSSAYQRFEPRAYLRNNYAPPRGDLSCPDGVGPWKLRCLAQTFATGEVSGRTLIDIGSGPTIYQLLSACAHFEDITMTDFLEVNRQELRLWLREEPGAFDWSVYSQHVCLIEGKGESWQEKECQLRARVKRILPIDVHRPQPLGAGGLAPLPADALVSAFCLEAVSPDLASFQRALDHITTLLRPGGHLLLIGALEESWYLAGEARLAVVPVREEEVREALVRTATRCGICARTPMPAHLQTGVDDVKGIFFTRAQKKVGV
In words: Inhibition of bovine adrenal medulla PNMT at 0.2 mM by radiochemical technique. Put shortly: (§2)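 Bovine adrenal medulla PNMT, purified by a published method, was tested with inhibitor at 0.2 or 2.0 mM, SAM-14CH3 (0.05 μCi, 1.0 mM final) and DL-β-phenylethanolamine (1.0 mM final) in buffer. Incubation was at 37 °C. Activity was measured radiochemically by extracting the labeled product.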

Data set [3] deals with Histamine N-methyltransferase (Cavia porcellus) (UniProt Q9EST2). In words: Inhibition of guinea pig HMT at 0.2 mM by radiochemical technique. Put shortly: (§3)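 HMT from guinea pig brain, purified by a published method, was tested with inhibitor at 0.2 or 2.0 mM, SAM-14CH3 (0.05 μCi, 1.0 mM final) and histamine (1.0 mM final) in buffer. Incubation was at 37 °C. Activity was measured radiochemically by extracting the radiolabeled product.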
Chain of Histamine N-methyltransferase (Cavia porcellus) (Q9EST2 whole entry): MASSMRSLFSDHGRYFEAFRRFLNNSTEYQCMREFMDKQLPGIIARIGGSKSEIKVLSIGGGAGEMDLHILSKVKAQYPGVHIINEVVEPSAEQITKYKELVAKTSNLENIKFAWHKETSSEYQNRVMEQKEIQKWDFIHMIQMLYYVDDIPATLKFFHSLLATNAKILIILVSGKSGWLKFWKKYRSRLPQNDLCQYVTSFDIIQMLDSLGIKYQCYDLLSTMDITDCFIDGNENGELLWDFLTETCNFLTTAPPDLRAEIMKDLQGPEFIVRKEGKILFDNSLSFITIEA

Data set [4] addresses T3, Acetylserotonin O-methyltransferase (Bos taurus) (UniProt P10950).
T3 sequence (whole entry): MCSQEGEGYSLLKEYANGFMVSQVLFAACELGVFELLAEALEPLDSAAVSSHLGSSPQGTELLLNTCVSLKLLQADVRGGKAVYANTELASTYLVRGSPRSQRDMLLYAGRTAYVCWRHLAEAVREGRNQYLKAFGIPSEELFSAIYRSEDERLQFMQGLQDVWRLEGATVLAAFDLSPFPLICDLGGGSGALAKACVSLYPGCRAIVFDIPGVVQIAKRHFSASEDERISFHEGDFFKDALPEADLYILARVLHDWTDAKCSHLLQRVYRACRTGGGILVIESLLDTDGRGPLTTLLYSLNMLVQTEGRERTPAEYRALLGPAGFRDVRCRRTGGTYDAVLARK
In words: Inhibition of bovine pineal gland HIOMT at 0.2 mM by radiochemical technique. In short, it runs like this:
(§4)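 Bovine pineal gland HIOMT, purified by a published method, was tested with inhibitor at 0.2 or 2.0 mM, SAM-14CH3 (0.05 μCi, 1.0 mM final) and N-acetylserotonin (1.0 mM final) in buffer. Incubation was at 37 °C. Product formation was read radiochemically after extraction of the labeled product.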

Data set [5] deals with T1, Catechol O-methyltransferase (Rattus norvegicus). The experiment in a line: Inhibition of Sprague-Dawley rat liver COMT at 2 mM by radiochemical technique. In short, it runs like this: as §1
Data set [6] has as its target T2, Phenylethanolamine N-methyltransferase (Bos taurus). The experiment in a line: Inhibition of bovine adrenal medulla PNMT at 2 mM by radiochemical technique. Put shortly: as §2
Data set [7] addresses Histamine N-methyltransferase (Cavia porcellus) (UniProt Q9EST2). The experiment in a line: Inhibition of guinea pig HMT at 2 mM by radiochemical technique. Put shortly:
as §3

The target in data set [8] is T3, Acetylserotonin O-methyltransferase (Bos taurus). In words: Inhibition of bovine pineal gland HIOMT at 2 mM by radiochemical technique. Put shortly:
as §4

Data set [9] is described as follows: Retardation factor, Rf of the compound on silica gel GF containing 5% Na2HPO4 by chromatography. In kind it is physicochemical. In short, it runs like this: (§5)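 TLC plates carried a 250 μm silica gel GF layer. Spots were located visually under UV light, and with ninhydrin for amine-containing compounds.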
Data set [10] is described as follows: Retardation factor, Rf of the compound on silica gel GF containing EtOH-HOAc-H2O (20:2:2)/0.1 M phosphate buffer at 7.4 by chromatography. In kind it is physicochemical. Particulars: pH 7.4. In short, it runs like this: as §5
The target of data set [11] is T1, Catechol O-methyltransferase (Rattus norvegicus). The experiment in a line: Inhibition of Sprague-Dawley rat liver COMT at 0.4 mM by radiochemical technique.
Data set [12] concerns the target T2, Phenylethanolamine N-methyltransferase (Bos taurus). The experiment in a line: Inhibition of bovine adrenal medulla PNMT at 0.4 mM by radiochemical technique.
For data set [13], the target named is Histamine N-methyltransferase (Cavia porcellus) (UniProt Q9EST2). The experiment in a line: Inhibition of guinea pig HMT at 0.4 mM by radiochemical technique.
Data set [14] has as its target T3, Acetylserotonin O-methyltransferase (Bos taurus). In words: Inhibition of bovine pineal gland HIOMT at 0.4 mM by radiochemical technique.
Data set [15] addresses T1, Catechol O-methyltransferase (Rattus norvegicus). In words: Inhibition of Sprague-Dawley rat liver COMT at 1 mM by radiochemical technique.
Data set [16] has as its target T2, Phenylethanolamine N-methyltransferase (Bos taurus). In words: Inhibition of bovine adrenal medulla PNMT at 1 mM by radiochemical technique.
Data set [17] concerns the target Histamine N-methyltransferase (Cavia porcellus) (UniProt Q9EST2). The experiment in a line: Inhibition of guinea pig HMT at 1 mM by radiochemical technique.
Data set [18] has as its target T3, Acetylserotonin O-methyltransferase (Bos taurus). In words: Inhibition of bovine pineal gland HIOMT at 1 mM by radiochemical technique.

Results on 14 molecules are retold here after ChEMBL document CHEMBL3244179, “Potential inhibitors of S-adenosylmethionine-dependent methyltransferases. 7. Role of the ribosyl moiety in enzymatic binding of S-adenosyl-L-homocysteine and S-adenosyl-L-methionine” (J Med Chem, 1978).

In the case of `Nc1ncnc2c1ncn2[C@@H]1O[C@H](C[S+]([O-])CC[C@@H](N)C(=O)O)[C@@H](O)[C@H]1O` (some centres undefined), the inhibition turned out to be 14% in [1]; 10% in data set [2]; 0% in data set [3]; 0% in [4]; 42% in data set [5]; 22% in [6]. The inhibition came to 9% in data set [7] and 0% in data set [8]. The figures for the Rf in data set [9] and in data set [10] were 0.72 and 0.74, respectively.
`Nc1ncnc2c1ncn2[C@@H](CO)O[C@@H](CO)C[S+]([O-])CC[C@@H](N)C(=O)O` (some centres undefined): the inhibition in data set [1] turned out to be 5%; in [2] it was 9%; in data set [3] it was 0%; in data set [4], 7%; in data set [5], 22%; in data set [6], 17%. Further, the inhibition in data set [7] is 0%; in [8], 16%. The results for the Rf in [9] and in [10] were 0.6 and 0.74, respectively.
For the molecule `Nc1ncnc2c1ncn2[C@@H]1O[C@H](CSCC(N)C(=O)O)[C@@H](O)[C@H]1O` (single isomer, unassigned), the inhibition in data set [1] is 0%; in data set [2], 11%; in [3], 14%; in [4], 12%; in [5], 5%; in data set [6] it was 27%. For the same molecule, the inhibition in data set [7] amounted to 43%; in data set [8], 33%. Further, the Rf amounted to 0.74 in [9] and 0.79 in data set [10].
In the case of `Nc1ncnc2c1ncn2[C@@H](CO)O[C@@H](CO)CSCC[C@H](N)C(=O)O`, the inhibition was found to be 2% in data set [1]; 0% in data set [2]; 0% in data set [3]; 0% in data set [4]; 25% in data set [5]; 0% in [6]. In addition, the inhibition was 0% in data set [7] and 6% in [8]. Besides, the Rf in data set [9] is on record as 0.65; in [10] it was 0.72.
As for `Nc1nnnc2c1ncn2[C@@H]1O[C@H](CSCCC(N)C(=O)O)[C@@H](O)[C@H]1O` (single isomer, unassigned), the inhibition is 3% in [11]; 38% in [12]; 0% in data set [13]; 23% in [14]; 6% in data set [15]; 58% in [16]. In addition, the inhibition came out at 8% in [17] and 39% in [18]. Further, the Rf stood at 0.7 in data set [9] and 0.79 in data set [10].
`Nc1ncnc2c1nnn2[C@@H](CO)O[C@@H](CO)CSCC[C@@H](N)C(=O)O`: the inhibition worked out at 0% in [1]; 0% in data set [2]; 0% in data set [3]; 12% in data set [4]; 17% in data set [5]; 10% in [6]. The inhibition came to 0% in [7] and 31% in data set [8]. Moreover, the Rf is 0.69 in [9] and 0.58 in data set [10].
Turning to `C[S+](CC[C@@H](N)C(=O)O)C[C@H](CO)O[C@H](CO)n1cnc2c(N)ncnc21` (some centres undefined), the inhibition in [1] came to 7%; in [2], 1%; in [3] it was 0%; in data set [4], 0%; in data set [5], 14%; in [6], 21%. Further, the figures for the inhibition in data set [7] and in data set [8] were 0% and 8%, respectively. Further, the results for the Rf in data set [9] and in [10] were 0.46 and 0.11, respectively.
For `Nc1nnnc2c1ncn2[C@@H](CO)O[C@@H](CO)CSCC[C@@H](N)C(=O)O`, the inhibition in data set [1] was 4%; in data set [2], 0%; in data set [3] it was 0%; in [4], 18%; in data set [5] it was 5%; in data set [6], 15%. Moreover, the inhibition in data set [7] amounted to 0%; in data set [8], 25%. Moreover, the Rf in data set [9] was determined as 0.69; in data set [10] it was 0.66.
Turning to `C[S+](CC[C@H](N)C(=O)[O-])C[C@H]1O[C@@H](n2cnc3c(N)ncnc32)[C@H](O)[C@@H]1O` (some centres undefined) [ADEMETIONINE], the Rf in [9] turned out to be 0.34; in [10] it was 0.2.
With `Nc1ncnc2c1ncn2[C@@H]1O[C@H](CSCC[C@H](N)C(=O)O)[C@@H](O)[C@H]1O` [S-ADENOSYLHOMOCYSTEINE], the inhibition in data set [1] is 39%; in [2], 49%; in [3], 40%; in data set [4] it was 71%; in data set [5] it was 87%; in [6] it was 92%. Besides, the inhibition in data set [7] worked out at 89%; in data set [8], 94%. Besides, the Rf in data set [9] and in data set [10] was 0.73 in each case.
With `Nc1ncnc2c1nnn2[C@@H]1O[C@H](CSCCC(N)C(=O)O)[C@@H](O)[C@H]1O` (single isomer, unassigned), the inhibition in [4] is 49%; in data set [8] it was 89%. The Rf in data set [9] was found to be 0.71; in [10], 0.72.
For `Nc1ncnc2c1ncn2[C@@H]1O[C@H](CSCCC(N)C(=O)O)[C@@H](O)[C@H]1O` (single isomer, unassigned), the inhibition in [1] was found to be 5%; in data set [2], 14%; in data set [3] it was 73%; in data set [4], 1%; in data set [5] it was 22%; in data set [6] it was 32%. Also, the inhibition stood at 99% in [7] and 6% in data set [8].
On to `Nc1ncnc2c1ncn2[C@@H](CO)O[C@@H](CO)CSCC[C@@H](N)C(=O)O`, for which the inhibition amounted to 0% in data set [1]; 8% in data set [2]; 0% in data set [3]; 9% in [4]; 26% in data set [5]; 16% in data set [6]. For the same molecule, the inhibition in data set [7] amounted to 19%; in data set [8], 26%. The Rf came to 0.65 in data set [9] and 0.72 in data set [10].
For `Nc1ncnc2c1ncn2[C@@H](CO)O[C@@H](CO)CSC[C@@H](N)C(=O)O`, the inhibition in data set [1] worked out at 0%; in data set [2], 10%; in [3], 0%; in data set [4], 0%; in data set [5], 12%; in data set [6] it was 15%. Further, the inhibition in [7] worked out at 3%; in data set [8], 0%. Moreover, the Rf in [9] came to 0.63; in data set [10], 0.75.

As usually defined, the inhibition is how much of the control response was suppressed. Low values mean a weak effect, high ones a strong effect.
